According to ChEMBL document CHEMBL4689842, “EUbOPEN Chemogenomics Library wave 1” (2021):

Test system: Fibroblast
Experiment: Multiplex assay against human fibroblast
Assay type: toxicity, cell-based
Method in brief: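 Per cents of healthy-nucleus cells form the tubulin, mitochondrial-mass and membrane-permeability phenotype values. Live cells were stained at seeding with Hoechst33342, BioTracker Green Microtubule Cytoskeleton Dye, MitoTracker Red and Annexin V Alexa Fluor 680. After compound addition they were imaged on a CQ1 microscope at 37°C and 5% CO2, and CellPathfinder machine-learning gating split them into Hoechst high-intensity objects or normal cells, normal cells into healthy, pyknosed or fragmented nuclei, and pyknosed cells into mitotic or apoptotic.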

[1] = 12 h, 1 µM, compound concentration 1 uM, replicate 1
[2] = 12 h, 1 µM, compound concentration 1 uM, replicate 2
[3] = 12 h, 10 µM, compound concentration 10 uM, replicate 1
[4] = 12 h, 10 µM, compound concentration 10 uM, replicate 2
[5] = 24 h, 1 µM, compound concentration 1 uM, replicate 1
[6] = 24 h, 1 µM, compound concentration 1 uM, replicate 2
[7] = 24 h, 10 µM, compound concentration 10 uM, replicate 1

O=C(O)c1ccc2cc(-c3ccc(O)c(C45CC6CC(CC(C6)C4)C5)c3)ccc2c1 [O-DEMETHYLATED ADAPALENE]
Population Apoptotic (%) [1]: 57%
Population Fragmented Nuclei (%) [1]: 36%
Population Healthy Nuclei (%) [1]: 20%
Population Hoechst High Intensity Objects (%) [1]: 18%
Population Membrane Permeable-Phenotype (%) [1]: 31%
Population Mitochondria Different-Phenotype (%) [1]: 21%
Population Mitotic Cells (%) [1]: 42%
Population Normal (%) [1]: 81%
Population Pyknosed Nuclei (%) [1]: 43%
Population Tubulin-Different-Phenotype (%) [1]: 60%
Total Cell Count [1]: 249
Population Apoptotic (%) [2]: 100%
Population Fragmented Nuclei (%) [2]: 8%
Population Healthy Nuclei (%) [2]: 87%
Population Hoechst High Intensity Objects (%) [2]: 9%
Population Membrane Permeable-Phenotype (%) [2]: 6%
Population Mitochondria Different-Phenotype (%) [2]: 16%
Population Mitotic Cells (%) [2]: 0%
Population Normal (%) [2]: 90%
Population Pyknosed Nuclei (%) [2]: 3%
Population Tubulin-Different-Phenotype (%) [2]: 16%
Total Cell Count [2]: 62
Population Apoptotic (%) [3]: 72%
Population Fragmented Nuclei (%) [3]: 32%
Population Healthy Nuclei (%) [3]: 37%
Population Hoechst High Intensity Objects (%) [3]: 16%
Population Membrane Permeable-Phenotype (%) [3]: 44%
Population Mitochondria Different-Phenotype (%) [3]: 0%
Population Mitotic Cells (%) [3]: 27%
Population Normal (%) [3]: 83%
Population Pyknosed Nuclei (%) [3]: 30%
Population Tubulin-Different-Phenotype (%) [3]: 33%
Total Cell Count [3]: 115
Population Apoptotic (%) [4]: 100%
Population Fragmented Nuclei (%) [4]: 11%
Population Healthy Nuclei (%) [4]: 87%
Population Hoechst High Intensity Objects (%) [4]: 2%
Population Membrane Permeable-Phenotype (%) [4]: 1%
Population Mitochondria Different-Phenotype (%) [4]: 16%
Population Mitotic Cells (%) [4]: 0%
Population Normal (%) [4]: 97%
Population Pyknosed Nuclei (%) [4]: 1%
Population Tubulin-Different-Phenotype (%) [4]: 25%
Total Cell Count [4]: 83
Population Apoptotic (%) [5]: 53%
Population Fragmented Nuclei (%) [5]: 35%
Population Healthy Nuclei (%) [5]: 20%
Population Hoechst High Intensity Objects (%) [5]: 23%
Population Membrane Permeable-Phenotype (%) [5]: 29%
Population Mitochondria Different-Phenotype (%) [5]: 18%
Population Mitotic Cells (%) [5]: 46%
Population Normal (%) [5]: 76%
Population Pyknosed Nuclei (%) [5]: 43%
Population Tubulin-Different-Phenotype (%) [5]: 45%
Total Cell Count [5]: 236
Population Apoptotic (%) [6]: 100%
Population Fragmented Nuclei (%) [6]: 7%
Population Healthy Nuclei (%) [6]: 89%
Population Hoechst High Intensity Objects (%) [6]: 6%
Population Membrane Permeable-Phenotype (%) [6]: 6%
Population Mitochondria Different-Phenotype (%) [6]: 30%
Population Mitotic Cells (%) [6]: 0%
Population Normal (%) [6]: 93%
Population Pyknosed Nuclei (%) [6]: 3%
Population Tubulin-Different-Phenotype (%) [6]: 18%
Total Cell Count [6]: 60
Population Apoptotic (%) [7]: 57%
Population Fragmented Nuclei (%) [7]: 28%
Population Healthy Nuclei (%) [7]: 42%
Population Hoechst High Intensity Objects (%) [7]: 21%
Population Membrane Permeable-Phenotype (%) [7]: 55%
